Results taken from ChEMBL document CHEMBL4373633, “New methods to assess 6-thiopurine toxicity and expanding its therapeutic application to pancreatic cancer via small molecule potentiators” (Medchemcomm, 2019).
Activity calls are given as the source filed them. The rule behind the calls is not given here.

Experiments:
[1] = test system: A549; experiment: Antiproliferative activity against human A549 cells assessed as reduction in cell viability after 72 hrs by alamar blue assay; assay type: functional, cell-based; conditions: A549, 72 h
Procedure, shortened: (§1)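 Cell lines from ATCC, grown in medium with FBS and antibiotics at 37 °C, 5% CO2, 95% humidity. Compound DMSO stocks diluted in medium over 31.6 nM–200 μM, tested in triplicate. Plated at 2000 cells/well (adherent) or 3500 (suspension). After 69 h of continuous exposure, Alamar Blue was added for 3 h more. Fluorescence read at ex 560/em 590 nm. IC50 from ≥3 independent experiments.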

[2] = test system: REH; experiment: Synergistic antiproliferative activity against human REH cells assessed as cell death at 2.5 uM after 72 hrs in presence of 50 uM 6TP by alamar blue assay (reference value: 21.9%); assay type: functional
[3] = test system: MIA PaCa-2; experiment: Synergistic antiproliferative activity against human MIAPaCa2 cells assessed as cell death at 5 uM after 72 hrs in presence of 50 uM 6TP by alamar blue assay (reference value: 13.8%); assay type: functional
[4] = test system: MIA PaCa-2; experiment: Synergistic antiproliferative activity against human MIAPaCa2 cells assessed as cell death at 2.5 uM after 72 hrs in presence of 50 uM 6TP by alamar blue assay (reference value: 13.8%); assay type: functional
[5] = test system: REH; experiment: Synergistic antiproliferative activity against human REH cells assessed as cell death at 5 uM after 72 hrs in presence of 25 uM 6TP by alamar blue assay (reference value: 12.2%); assay type: functional
[6] = test system: MIA PaCa-2; experiment: Synergistic antiproliferative activity against human MIAPaCa2 cells assessed as cell death at 5 uM after 72 hrs in presence of 25 uM 6TP by alamar blue assay (reference value: 6.4%); assay type: functional
[7] = test system: MIA PaCa-2; experiment: Synergistic antiproliferative activity against human MIAPaCa2 cells assessed as cell death at 2.5 uM after 72 hrs in presence of 100 uM 6TP by alamar blue assay (reference value: 30.7%); assay type: functional
[8] = test system: REH; experiment: Synergistic antiproliferative activity against human REH cells assessed as cell death at 2.5 uM after 72 hrs in presence of 25 uM 6TP by alamar blue assay (reference value: 12.2%); assay type: functional
[9] = test system: A549; experiment: Synergistic antiproliferative activity against human A549 cells at 2.5 to 5 uM after 72 hrs in presence of 6TP by alamar blue assay; assay type: functional, cell-based
[10] = test system: MIA PaCa-2; experiment: Synergistic antiproliferative activity against human MIAPaCa2 cells assessed as cell death at 5 uM after 72 hrs in presence of 100 uM 6TP by alamar blue assay (reference value: 30.7%); assay type: functional
[11] = test system: MIA PaCa-2; experiment: Synergistic antiproliferative activity against human MIAPaCa2 cells assessed as cell death at 2.5 uM after 72 hrs in presence of 10 uM 6TP by alamar blue assay (reference value: 6.9%); assay type: functional
[12] = test system: REH; experiment: Synergistic antiproliferative activity against human REH cells assessed as cell death at 5 uM after 72 hrs in presence of 100 uM 6TP by alamar blue assay (reference value: 49.5%); assay type: functional
[13] = test system: HeLa; experiment: Synergistic antiproliferative activity against human HeLa cells at 2.5 to 5 uM after 72 hrs in presence of 6TP by alamar blue assay; assay type: functional, cell-based
[14] = test system: REH; experiment: Synergistic antiproliferative activity against human REH cells assessed as cell death at 2.5 uM after 72 hrs in presence of 100 uM 6TP by alamar blue assay (reference value: 49.5%); assay type: functional
[15] = test system: MIA PaCa-2; experiment: Synergistic antiproliferative activity against human MIAPaCa2 cells assessed as cell death at 5 uM after 72 hrs in presence of 10 uM 6TP by alamar blue assay (reference value: 6.9%); assay type: functional
[16] = test system: MIA PaCa-2; experiment: Synergistic antiproliferative activity against human MIAPaCa2 cells assessed as cell death at 2.5 uM after 72 hrs in presence of 25 uM 6TP by alamar blue assay (reference value: 6.4%); assay type: functional
[17] = test system: REH; experiment: Synergistic antiproliferative activity against human REH cells assessed as cell death at 5 uM after 72 hrs in presence of 10 uM 6TP by alamar blue assay (reference value: 10.8%); assay type: functional
[18] = test system: U-937; experiment: Synergistic antiproliferative activity against human U937 cells at 2.5 to 5 uM after 72 hrs in presence of 6TP by alamar blue assay based Chou-Talalay method; assay type: functional, cell-based
[19] = test system: REH; experiment: Synergistic antiproliferative activity against human REH cells assessed as cell death at 2.5 uM after 72 hrs in presence of 10 uM 6TP by alamar blue assay (reference value: 10.8%); assay type: functional
[20] = test system: REH; experiment: Synergistic antiproliferative activity against human REH cells assessed as cell death at 5 uM after 72 hrs in presence of 50 uM 6TP by alamar blue assay (reference value: 21.9%); assay type: functional
[21] = test system: U-937; experiment: Antiproliferative activity against human U937 cells assessed as reduction in cell viability after 72 hrs by alamar blue assay; assay type: functional, cell-based; conditions: U-937, 72 h; procedure, shortened: as §1
[22] = test system: MIA PaCa-2; experiment: Antiproliferative activity against human MIAPaCa2 cells assessed as reduction in cell viability after 72 hrs by alamar blue assay; assay type: functional, cell-based; conditions: MIA PaCa-2, 72 h; procedure, shortened: as §1
[23] = test system: REH; experiment: Synergistic antiproliferative activity against human REH cells at 2.5 to 5 uM uM after 72 hrs in presence 6TP by alamar blue assay based alamar blue assay; assay type: functional, cell-based
[24] = test system: HeLa; experiment: Antiproliferative activity against human HeLa cells assessed as reduction in cell viability after 72 hrs by alamar blue assay; assay type: functional, cell-based; procedure, shortened: as §1
[25] = Inhibition of UDPGDH/UGT-1A in hepatocytes (unknown origin) assessed as reduction in BDG production at 5 uM by HPLC analysis; assay type: ADME, cell-based; conditions: human
[26] = Inhibition of Streptococcus pyogenes UDPGDH expressed in Escherichia coli/rat liver microsome UGT-1A assessed as reduction in BDG production at 5 uM in presence of UDPGA by HPLC analysis; assay type: ADME; conditions: microsomes
Procedure, shortened: (§2)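 Coupled in vitro model in phosphate buffer with alamethicin. Microsomal UGT-1A 4.4 units/mL, 2 mM bilirubin, 10 mM NAD+, 5 mM UDPG, UDPGDH:UGT-1A ratio 1:2200. Reaction started by adding UDPGDH. UDPGA-rescue arm included 15 μM UDPGA. Bilirubin mono- and diglucuronide formation measured by HPLC.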

[27] = target: T1, UDP-glucose 6-dehydrogenase (Streptococcus pyogenes, UniProt P0C0F4); experiment: Inhibition of Streptococcus pyogenes UDPGDH expressed in Escherichia coli assessed as inhibitior constant after 20 to 120 secs by UV-VIS spectroscopic analysis
[28] = Inhibition of Streptococcus pyogenes UDPGDH expressed in Escherichia coli/rat liver microsome UGT-1A assessed as reduction in BMG production at 5 uM by HPLC analysis; assay type: ADME; conditions: microsomes; procedure, shortened: as §2
[29] = target: T1, UDP-glucose 6-dehydrogenase; experiment: Inhibition of Streptococcus pyogenes UDPGDH expressed in Escherichia coli assessed as inhibitior constant by mesuring UDPGA production after 20 to 120 secs by HPLC analysis
Procedure, shortened: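 UDPGA formed by UDPGDH was quantified by reverse-phase C18 HPLC at 262 nm against a UDPGA standard curve. Aqueous phase 8 mM imidazole/2.5 mM TBAHS, pH 6.5; organic phase methanol; 0.5 mL/min gradient over a 23 min run. UDPG was varied at several inhibitor levels. Slopes of the lines were plotted against inhibitor concentration, and Ki was taken as the […] x-intercept.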

[30] = Inhibition of Streptococcus pyogenes UDPGDH expressed in Escherichia coli/rat liver microsome UGT-1A assessed as reduction in BMG production at 5 uM in presence of UDPGA by HPLC analysis; assay type: ADME; conditions: microsomes; procedure, shortened: as §2
[31] = Inhibition of UDPGDH/UGT-1A in hepatocytes (unknown origin) assessed as reduction in BMG production at 5 uM in presence of UDPGA by HPLC analysis; assay type: ADME, cell-based; conditions: human
[32] = Inhibition of Streptococcus pyogenes UDPGDH expressed in Escherichia coli/rat liver microsome UGT-1A assessed as reduction in BDG production at 5 uM by HPLC analysis; assay type: ADME; conditions: microsomes; procedure, shortened: as §2
[33] = Inhibition of Streptococcus pyogenes UDPGDH expressed in Escherichia coli/rat liver microsome UGT-1A assessed as reduction in BDG production at 10 uM by HPLC analysis; assay type: ADME; conditions: microsomes; procedure, shortened: as §2
[34] = Inhibition of Streptococcus pyogenes UDPGDH expressed in Escherichia coli/rat liver microsome UGT-1A assessed as reduction in BMG production at 10 uM by HPLC analysis; assay type: ADME; conditions: microsomes; procedure, shortened: as §2
[35] = Inhibition of UDPGDH/UGT-1A in hepatocytes (unknown origin) assessed as reduction in BDG production at 25 uM by HPLC analysis; assay type: ADME, cell-based; conditions: human

T1 sequence (P0C0F4 whole entry): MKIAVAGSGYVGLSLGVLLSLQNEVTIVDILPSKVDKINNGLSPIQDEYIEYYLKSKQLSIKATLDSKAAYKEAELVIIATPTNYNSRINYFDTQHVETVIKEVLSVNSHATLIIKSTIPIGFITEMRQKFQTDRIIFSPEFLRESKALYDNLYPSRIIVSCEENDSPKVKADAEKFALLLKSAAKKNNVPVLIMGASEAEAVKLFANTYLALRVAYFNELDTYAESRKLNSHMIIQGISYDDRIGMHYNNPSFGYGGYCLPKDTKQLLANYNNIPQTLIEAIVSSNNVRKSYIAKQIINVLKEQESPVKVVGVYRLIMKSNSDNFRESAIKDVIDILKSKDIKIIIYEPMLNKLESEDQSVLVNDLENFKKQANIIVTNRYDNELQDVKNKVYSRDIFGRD

Compound | Ki [27] | Ki [29] | IC50 [1] | Activity [3] | Activity [4] | Activity [6] | Activity [7] | Activity [9] | Activity [10] | Activity [11] | Activity [13] | Activity [15] | Activity [16] | Activity [18] | Activity [23] | further results
COCOc1cc(OC)c(C(=O)/C=C/c2ccccc2)c(OCOC)c1 |  |  | 7.2 µM | 40.8% | 25.1% | 30% | 49.1% | inactive | 61.2% | 16.5% | inactive | 25.4% | 18.6% | inactive |  | Activity [2]: 22.1%; Activity [5]: 19.1%; Activity [8]: 13.5%; Activity [12]: 51%; Activity [14]: 51%; Activity [17]: 12.7%; Activity [19]: 11.1%; Activity [20]: 26.1%
COCOc1cc(OCOC)c(C(=O)/C=C/c2ccccc2)c(OCOC)c1 |  |  | > 20 µM | 17% | 16.9% | 17.3% | 17.6% | inactive | 19.3% | 14.2% | inactive | 18.4% | 15% | inactive | inactive | IC50 [21]: 7.4 µM; IC50 [22]: > 20 µM; IC50 [24]: 12.2 µM
COCOc1cc(O)c(C(=O)/C=C/c2ccccc2)c(OCOC)c1 |  |  |  | 13% | 9.7% | 8.2% | 15.2% | inactive | 19.9% | 7% | inactive | 8.1% | 7.2% | inactive | inactive | 
CNC(=O)c1cc(Oc2ccc(NC(=O)Nc3ccc(Cl)c(C(F)(F)F)c3)c(F)c2)ccn1 [REGORAFENIB] |  |  |  |  |  |  |  |  |  |  |  |  |  |  |  | inhibition (INH) [33]: Active; inhibition (INH) [34]: Active

Now from value to compound, other results behind:

Ki [27] | Ki [29] | Compound | IC50 [1] | Activity [3] | Activity [4] | Activity [6] | Activity [7] | Activity [9] | Activity [10] | Activity [11] | Activity [13] | Activity [15] | Activity [16] | Activity [18] | Activity [23] | further results
7 µM | 5 µM | O=c1[nH]c(=S)c2[nH]c(=O)[nH]c2[nH]1 |  |  |  |  |  |  |  |  |  |  |  |  |  | inhibition (INH) [25]: Active; inhibition (INH) [26]: Not Active; inhibition (INH) [28]: Active; inhibition (INH) [30]: Not Active; inhibition (INH) [31]: Not Active; inhibition (INH) [32]: Active
288 µM | 111 µM | Sc1ncnc2nc[nH]c12 [MERCAPTOPURINE ANHYDROUS] |  |  |  |  |  |  |  |  |  |  |  |  |  | inhibition (INH) [35]: Active
